# In ChEMBL document CHEMBL3271984, “Antifungal activity of 4-substituted crotonic acid esters” (1976):
# Activity calls are given as the source filed them. The calls are words filed in the database; no cut-off is given here.
# What was measured:
# Candida albicans [1] = assay: Antifungal activity against Candida albicans ATCC 10231 assessed as growth inhibition at pH 7 incubated for 20 hrs in presence of 10% beef serum; format: functional; conditions: ATCC 10231, 20 h, read-out: MIC100
# Summary of the method: (§1)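 Agar dilution in Sabouraud dextrose agar at pH 5.6 or 7.0, with or without 10% beef serum. C. albicans and M. mucedo were incubated 20 h at 37°; A. niger and T. mentagrophytes 5 days at 28°. The value is the minimal µg/ml giving 100% inhibition. Steps were 1 µg/ml up to 10, 2 up to 20, then 10 up to 100 µg/ml maximum.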
# Candida albicans [2] = assay: Antifungal activity against Candida albicans ATCC 10231 assessed as growth inhibition at pH 5.6 incubated for 20 hrs in absence of 10% beef serum; format: functional; conditions: ATCC 10231, 20 h, read-out: MIC100; summary of the method: as §1
# Candida albicans [3] = assay: Antifungal activity against Candida albicans ATCC 10231 assessed as growth inhibition at pH 5.6 incubated for 20 hrs in presence of 10% beef serum; format: functional; conditions: ATCC 10231, 20 h, read-out: MIC100; summary of the method: as §1
# Candida albicans [4] = assay: Antifungal activity against Candida albicans ATCC 10231 assessed as growth inhibition at pH 7 incubated for 20 hrs in absence of 10% beef serum; format: functional; conditions: ATCC 10231, 20 h, read-out: MIC100; summary of the method: as §1
# Aspergillus niger [5] = assay: Antifungal activity against Aspergillus niger ATCC 1004 assessed as growth inhibition at pH 5.6 incubated for 5 days in absence of 10% beef serum; format: functional; conditions: for MIC: ATCC 1004, 120 h, read-out: MIC100; summary of the method: as §1
# Aspergillus niger [6] = assay: Antifungal activity against Aspergillus niger ATCC 1004 assessed as growth inhibition at pH 5.6 incubated for 5 days in presence of 10% beef serum; format: functional; conditions: for MIC: ATCC 1004, 120 h, read-out: MIC100; summary of the method: as §1
# Aspergillus niger [7] = assay: Antifungal activity against Aspergillus niger ATCC 1004 assessed as growth inhibition at pH 7 incubated for 5 days in absence of 10% beef serum; format: functional; conditions: for MIC: ATCC 1004, 120 h, read-out: MIC100; summary of the method: as §1
# Aspergillus niger [8] = assay: Antifungal activity against Aspergillus niger ATCC 1004 assessed as growth inhibition at pH 7 incubated for 5 days in presence of 10% beef serum; format: functional; conditions: for MIC: ATCC 1004, 120 h, read-out: MIC100; summary of the method: as §1
# Mucor mucedo [9] = assay: Antifungal activity against Mucor mucedo ATCC 7941 assessed as growth inhibition at pH 5.6 incubated for 20 hrs in absence of 10% beef serum; format: functional; conditions: for MIC: ATCC 7941, 20 h, read-out: MIC100; summary of the method: as §1
# Mucor mucedo [10] = assay: Antifungal activity against Mucor mucedo ATCC 7941 assessed as growth inhibition at pH 5.6 incubated for 20 hrs in presence of 10% beef serum; format: functional; conditions: ATCC 7941, 20 h, read-out: MIC100; summary of the method: as §1
# Mucor mucedo [11] = assay: Antifungal activity against Mucor mucedo ATCC 7941 assessed as growth inhibition at pH 7 incubated for 20 hrs in absence of 10% beef serum; format: functional; conditions: ATCC 7941, 20 h, read-out: MIC100; summary of the method: as §1
# Mucor mucedo [12] = assay: Antifungal activity against Mucor mucedo ATCC 7941 assessed as growth inhibition at pH 7 incubated for 20 hrs in presence of 10% beef serum; format: functional; conditions: ATCC 7941, 20 h, read-out: MIC100; summary of the method: as §1
# [13] = tested on: Trichophyton mentagrophytes; assay: Antifungal activity against Trichophyton mentagrophytes ATCC 9129 assessed as growth inhibition at pH 5.6 incubated for 5 days in absence of 10% beef serum; format: functional; conditions: for MIC: ATCC 9129, 120 h, read-out: MIC100; summary of the method: as §1
# [14] = tested on: Trichophyton mentagrophytes; assay: Antifungal activity against Trichophyton mentagrophytes ATCC 9129 assessed as growth inhibition at pH 5.6 incubated for 5 days in presence of 10% beef serum; format: functional; conditions: ATCC 9129, 120 h, read-out: MIC100; summary of the method: as §1
# [15] = tested on: Trichophyton mentagrophytes; assay: Antifungal activity against Trichophyton mentagrophytes ATCC 9129 assessed as growth inhibition at pH 7 incubated for 5 days in absence of 10% beef serum; format: functional; conditions: ATCC 9129, 120 h, read-out: MIC100; summary of the method: as §1
# [16] = tested on: Trichophyton mentagrophytes; assay: Antifungal activity against Trichophyton mentagrophytes ATCC 9129 assessed as growth inhibition at pH 7 incubated for 5 days in presence of 10% beef serum; format: functional; conditions: ATCC 9129, 120 h, read-out: MIC100; summary of the method: as §1
# Candida albicans [17] = assay: Antifungal activity against Candida albicans ATCC 10231 incubated for 20 hrs; format: functional, organism-based
# Aspergillus niger [18] = assay: Antifungal activity against Aspergillus niger ATCC 1004 incubated for 5 days; format: functional, organism-based
# Mucor mucedo [19] = assay: Antifungal activity against Mucor mucedo ATCC 7941 incubated for 20 hrs; format: functional, organism-based
# [20] = tested on: Trichophyton mentagrophytes; assay: Antifungal activity against Trichophyton mentagrophytes ATCC 9129 incubated for 5 days; format: functional, organism-based
SMILES,MIC (Candida albicans [1]),MIC (Candida albicans [2]),MIC (Candida albicans [3]),MIC (Candida albicans [4]),MIC (Aspergillus niger [5]),MIC (Aspergillus niger [7]),MIC (Mucor mucedo [9]),MIC (Mucor mucedo [10]),MIC (Mucor mucedo [11]),MIC (Mucor mucedo [12]),MIC [13],MIC [14],MIC [15],MIC [16],MIC (Aspergillus niger [6]),MIC (Aspergillus niger [8]),other results
CCCOC(=O)/C=C/CBr,40 µg/mL,18 µg/mL,30 µg/mL,30 µg/mL,80 µg/mL,60 µg/mL,4 µg/mL,5 µg/mL,4 µg/mL,7 µg/mL,< 1 µg/mL,3 µg/mL,3 µg/mL,7 µg/mL,90 µg/mL,80 µg/mL,
C=CC(=O)OC,,,,,,,,,,,,,,,,,Activity (Candida albicans [17]): inactive; Activity (Aspergillus niger [18]): inactive; Activity (Mucor mucedo [19]): inactive; Activity [20]: inactive
C/C=C/C(=O)OCC,,,,,,,,,,,,,,,,,Activity (Candida albicans [17]): inactive; Activity (Aspergillus niger [18]): inactive; Activity (Mucor mucedo [19]): inactive; Activity [20]: inactive
CCCOC(=O)/C=C/CI,20 µg/mL,10 µg/mL,16 µg/mL,12 µg/mL,30 µg/mL,30 µg/mL,2 µg/mL,5 µg/mL,3 µg/mL,6 µg/mL,< 1 µg/mL,3 µg/mL,2 µg/mL,7 µg/mL,60 µg/mL,60 µg/mL,
C/C=C/C(=O)OCCCC,,,,,,,,,,,,,,,,,Activity (Candida albicans [17]): inactive; Activity (Aspergillus niger [18]): inactive; Activity (Mucor mucedo [19]): inactive; Activity [20]: inactive
COC/C=C/C(=O)OC,,,,,,,,,,,,,,,,,MIC100 (Mucor mucedo [9]): inactive; MIC100 [13]: inactive
CCOC(=O)/C=C/CI,18 µg/mL,8 µg/mL,18 µg/mL,10 µg/mL,40 µg/mL,40 µg/mL,< 1 µg/mL,4 µg/mL,3 µg/mL,5 µg/mL,< 1 µg/mL,2 µg/mL,2 µg/mL,4 µg/mL,50 µg/mL,40 µg/mL,

# Second part, led by results:
MIC (Candida albicans [1]),MIC (Candida albicans [2]),MIC (Candida albicans [3]),MIC (Candida albicans [4]),MIC (Aspergillus niger [5]),MIC (Aspergillus niger [7]),MIC (Mucor mucedo [9]),MIC (Mucor mucedo [10]),MIC (Mucor mucedo [11]),MIC (Mucor mucedo [12]),MIC [13],MIC [14],MIC [15],MIC [16],MIC (Aspergillus niger [6]),MIC (Aspergillus niger [8]),SMILES,other results
50 µg/mL,20 µg/mL,50 µg/mL,30 µg/mL,70 µg/mL,70 µg/mL,3 µg/mL,14 µg/mL,14 µg/mL,30 µg/mL,< 1 µg/mL,4 µg/mL,2 µg/mL,10 µg/mL,,,CCCCCOC(=O)/C=C/CBr,MIC100 (Aspergillus niger [6]): inactive; MIC100 (Aspergillus niger [8]): inactive
50 µg/mL,5 µg/mL,40 µg/mL,12 µg/mL,40 µg/mL,30 µg/mL,4 µg/mL,9 µg/mL,3 µg/mL,12 µg/mL,< 1 µg/mL,4 µg/mL,2 µg/mL,10 µg/mL,,,CCCCCOC(=O)/C=C/CI,MIC100 (Aspergillus niger [6]): inactive; MIC100 (Aspergillus niger [8]): inactive
90 µg/mL,20 µg/mL,70 µg/mL,20 µg/mL,,,14 µg/mL,40 µg/mL,16 µg/mL,50 µg/mL,< 1 µg/mL,14 µg/mL,4 µg/mL,30 µg/mL,,,CCCCCCOC(=O)/C=C/CBr,MIC100 (Aspergillus niger [5]): inactive; MIC100 (Aspergillus niger [6]): inactive; MIC100 (Aspergillus niger [7]): inactive; MIC100 (Aspergillus niger [8]): inactive
40 µg/mL,16 µg/mL,30 µg/mL,30 µg/mL,60 µg/mL,50 µg/mL,4 µg/mL,4 µg/mL,4 µg/mL,7 µg/mL,< 1 µg/mL,4 µg/mL,3 µg/mL,8 µg/mL,100 µg/mL,80 µg/mL,CCCCOC(=O)/C=C/CBr,
